“Also recorded” adds a separate entry of the source. Read-outs that look alike come from different tables or passages of the source.
How the values were obtained:
[1] = human plasma; cited from earlier work
[2] = Pharmacokinetics, Japanese and Chinese participants together or compared; format: in vivo, human
Summary of the method: (§1)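 Healthy males aged 18–50 y, randomized 3:1 to active or placebo (single-blind). Oral suspension given once daily each morning after a ≥10 h fast for 10 days: Japanese cohorts 2.5, 5 or 10 mg, Chinese cohort 5 mg. K2EDTA blood drawn pre-dose and 0.25–12 h post-dose on days 1 and 10, plus 24–336 h. Urine pooled 0–3, 3–6, 6–9, 9–12 and 12–24 h on day 10. Plasma spun 1500g, 4 °C, 10 min; samples stored at −50 to −90 °C.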

[3] = Stability of frozen plasma and urine pharmacokinetic samples; design: species or system human; settings: stored frozen at − 50 to − 90 °C
[4] = SAD study 5–405 mg; cited from earlier work
[5] = Safety and tolerability, Japanese and Chinese participants together; format: in vivo, human
Summary of the method: (§2)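 Safety assessed at every visit in all randomized participants given ≥1 dose of drug or placebo (oral suspension once daily for 10 days, 3:1 randomization). Covered AE and SAE incidence and severity, vital signs, ECGs, laboratory tests and skin rash. Participants resided on site from day −1 to day 12, with visits on days 14, 16, 20 and 24. Rash graded by CTCAE; relatedness judged by the investigator.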

[6] = format: in vivo, human
Summary of the method: as §1

[7] = format: in vivo, human; settings: for Ae(0–last), cumulative amount excreted in urine / fe(0–last), fraction of dose excreted unchanged in urine: day 10; for Vd/F / half-life / CL renal: human, po; for Vd/F / half-life: plasma; for Ae(0–last), cumulative amount excreted in urine / fe(0–last), fraction of dose excreted unchanged in urine / CL renal: urine
Summary of the method: as §1

[8] = cited from earlier work; for mean CL/F on the last study day: mainly white and Black/African American participants
[9] = Safety and tolerability in healthy Chinese volunteers; format: in vivo, human; settings: 5 mg once daily for 10 days, n = 6
Summary of the method: as §2

[10] = Safety and tolerability in healthy Japanese volunteers; format: in vivo, human; settings: for Any AE / Any AE leading to discontinuation / Any SAE / Any possibly related AE / Death / Maculopapular rash: Japanese
Summary of the method: as §2

[11] = Chinese, 5 mg oral once daily, day 10, n = 5, urine
[12] = Japanese, 2.5 mg oral once daily, n = 6
[13] = Japanese, 5 mg oral once daily, n = 5
[14] = Japanese, 10 mg oral once daily, n = 3
[15] = 2.5 mg once daily for 10 days, n = 6
[16] = 5 mg once daily for 10 days, n = 6
[17] = 10 mg once daily for 10 days, n = 6
[18] = total mitiperstat 2.5, 5 or 10 mg, n = 18

C[C@@H](N)c1cc(Cl)ccc1Cn1c(=S)[nH]c(=O)c2[nH]ccc21 [Mitiperstat]
share of drug-related exposure in plasma [1]: approximately 7% | mean CL/F on the last study day ([2]; Japanese and Chinese cohorts receiving 5 mg): 25.3 L/h | time to steady state ([2]; Japanese and Chinese, once-daily oral dosing): ≤ 10 days | time to steady state by visual interpretation ([2]; Japanese and Chinese, trough concentrations): approximately 7 days | renal clearance as share of apparent total clearance ([2]; both Japanese and Chinese participants): approximately 50% | median time to Cmax ([2]; day 10, Japanese and Chinese, range of group medians): 1.02 to 2.00 h | half-life ([2]; human, plasma, po): 50.2 to 57.8 h | known stability period of study samples ([3]; plasma): 438 days | known stability period of study samples ([3]; urine): 439 days | dose proportionality of exposure (average AUC) [4]: increased proportionally with mitiperstat dose | laboratory results, vital signs or electrocardiograms ([5]; Japanese and Chinese, 2.5–10 mg once daily for 10 days): No clinically significant trends or shifts from baseline | time to resolution of rash ([5]; all cases of rash): ≤ 1 month | day of rash occurrence ([5]; the other four participants who experienced rash): 9 days | adverse events of rash of moderate intensity (maculopapular rash, CTCAE grade 2) ([5]; three Japanese 10 mg, one Chinese 5 mg): Four | Ae(0–last), cumulative amount excreted in urine [6, 11]: 2.48 (0.53) mg | fe(0–last), fraction of dose excreted unchanged in urine [6, 11]: 49.59 (10.62) % | Vd/F ([6]; human, plasma, po, 5 mg): 1960 L | half-life ([6]; human, plasma, po, 5 mg): 55.4 h | CL renal ([6]; human, urine, po, 5 mg): 200 mL/min | Ae(0–last), cumulative amount excreted in urine [7, 12]: 1.20 (0.29) mg | fe(0–last), fraction of dose excreted unchanged in urine [7, 12]: 47.94 (11.55) % | Ae(0–last), cumulative amount excreted in urine [7, 13]: 2.56 (0.72) mg | fe(0–last), fraction of dose excreted unchanged in urine [7, 13]: 51.14 (14.31) % | Ae(0–last), cumulative amount excreted in urine [7, 14]: 6.29 (1.77) mg | fe(0–last), fraction of dose excreted unchanged in urine [7, 14]: 62.94 (17.71) % | dose proportionality of exposure (AUC, Ctrough and Cmax) ([7]; Japanese, 2.5–10 mg range): dose proportional; also recorded: increased proportionally with dose | Vd/F ([7]; 2.5 mg): 2300 L | half-life ([7]; 2.5 mg): 50.2 h | Vd/F ([7]; 5 mg): 2170 L | half-life ([7]; 5 mg): 57.8 h | Vd/F ([7]; 10 mg): 2250 L | half-life ([7]; 10 mg): 56.4 h | CL renal ([7]; 2.5 mg): 248 mL/min | CL renal ([7]; 5 mg): 215 mL/min | CL renal ([7]; 10 mg): 282 mL/min | dose proportionality of AUC and Cmax ([8]; MAD study 5–45 mg, last day of dosing): approximately proportional to dose | time to Cmax ([8]; healthy participants): approximately 1 h | mean CL/F on the last study day ([8]; 5 mg): 22.8 L/h | mean CL/F on the last study day ([8]; 10 mg): 20.6 L/h | Any AE [9]: 2 (33.3) n (%) | Any AE leading to discontinuation [9]: 1 (16.7) n (%) | Any SAE [9]: 0 (0.0) n (%) | Any possibly related AE [9]: 2 (33.3) n (%) | Death [9]: 0 (0.0) n (%) | Maculopapular rash [9]: 1 (16.7) n (%) | Any AE [10, 15]: 1 (16.7) n (%) | Any AE leading to discontinuation [10, 15]: 0 (0.0) n (%) | Any SAE [10, 15]: 0 (0.0) n (%) | Any possibly related AE [10, 15]: 0 (0.0) n (%) | Death [10, 15]: 0 (0.0) n (%) | Maculopapular rash [10, 15]: 0 (0.0) n (%) | Any AE [10, 16]: 2 (33.3) n (%) | Any AE leading to discontinuation [10, 16]: 1 (16.7) n (%) | Any SAE [10, 16]: 0 (0.0) n (%) | Any possibly related AE [10, 16]: 1 (16.7) n (%) | Death [10, 16]: 0 (0.0) n (%) | Maculopapular rash [10, 16]: 1 (16.7) n (%) | Any AE [10, 17]: 4 (66.7) n (%) | Any AE leading to discontinuation [10, 17]: 3 (50.0) n (%) | Any SAE [10, 17]: 0 (0.0) n (%) | Any possibly related AE [10, 17]: 3 (50.0) n (%) | Death [10, 17]: 0 (0.0) n (%) | Maculopapular rash [10, 17]: 3 (50.0) n (%) | Any AE [10, 18]: 7 (38.9) n (%) | Any AE leading to discontinuation [10, 18]: 4 (22.2) n (%) | Any SAE [10, 18]: 0 (0.0) n (%) | Any possibly related AE [10, 18]: 4 (22.2) n (%) | Death [10, 18]: 0 (0.0) n (%) | Maculopapular rash [10, 18]: 4 (22.2) n (%) | day of rash occurrence ([10]; Participant receiving 5 mg): 4 days
